Consider ten molecules from paper PMC6605687 (The Journal of General Physiology, 2019).

Type in all cases: cell-based
The target of one test is T1, rP2X2-3T receptors (Rattus norvegicus, UniProt P49653, C348T/C430T/C9T).
T1 sequence (P49653 1-472 C9T/C348T/C430T): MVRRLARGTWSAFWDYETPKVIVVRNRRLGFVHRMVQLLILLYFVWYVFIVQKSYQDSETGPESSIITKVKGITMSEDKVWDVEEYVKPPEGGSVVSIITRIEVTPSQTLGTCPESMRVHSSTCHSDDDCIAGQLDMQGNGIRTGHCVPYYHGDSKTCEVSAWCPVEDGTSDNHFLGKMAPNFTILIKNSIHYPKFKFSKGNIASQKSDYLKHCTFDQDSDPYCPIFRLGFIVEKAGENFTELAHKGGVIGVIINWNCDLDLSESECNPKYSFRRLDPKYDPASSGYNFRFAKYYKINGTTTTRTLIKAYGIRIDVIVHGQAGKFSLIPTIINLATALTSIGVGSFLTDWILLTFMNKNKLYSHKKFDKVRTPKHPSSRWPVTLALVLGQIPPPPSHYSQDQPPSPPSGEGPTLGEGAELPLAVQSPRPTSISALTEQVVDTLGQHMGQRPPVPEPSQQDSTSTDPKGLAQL
The test can be described thus: Single channel outside-out patch-clamp recordings, HEK-293 cells. As to conditions: agonist 1 µM, mean ± SEM. The essentials:
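HEK-293 cells were co-transfected by calcium phosphate with rP2X2-3T DNA plus GFP DNA to mark transfected cells, then recorded within 24 h. Outside-out patches were held at −120 mV. Pipette contained 147 NaF, 10 EGTA and 10 HEPES (mM, pH 7.3). Agonist at 1, 10 or 100 µM in extracellular saline (pH 7.3) was applied by fast perfusion for 10 s per 12-s sweep, at 1-min intervals. Amplitudes came from Gaussian fits to all-points histograms, with 2–5 sweeps averaged per patch.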
For orientation: Patch clamp records ionic current or voltage across a cell membrane.

The target in test [1] is T2, rat P2X2 receptor (rP2X2R) WT (Rattus norvegicus, UniProt P49653).
T2 sequence (P49653 1-472): T1 sequence (P49653 1-472 C9T/C348T/C430T) with T9C, T348C, T430C
The conditions noted are these: for Apparent affinity / potency (in words) / Efficacy (in words) / Macroscopic currents elicited (in words): WT P2X2Rs; for Apparent affinity / potency (in words) / Efficacy (in words): compared with ATP; for Imax agonist/Imax ATP (%): maximal current compared to that elicited by 1 mM of ATP, same cell; for Fold increase in EC50 (reduced apparent affinity) compared with ATP: agonist versus ATP; for Macroscopic currents elicited (in words): concentrations of up to 1 mM; for Reduction in efficacy: relative to ATP. The gist of the method: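 Collagenase-digested Xenopus oocytes were injected with WT rP2X2 mRNA (30 ng) and kept in L-15 at 18°C. Two-electrode voltage clamp was done 1–2 days later at −40 mV in ND96 (pH 7.4). Agonists were freshly dissolved in ND96 at pH 7.4. Responses were normalised to 1 mM ATP current in the same cell, and Hill fits gave EC50 and nH. Relative efficacy is the agonist maximal current versus 1 mM ATP. Results are mean ± SEM, compared by one-way ANOVA with Dunnett's test.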

Another test concerns the target T3, rP2X2 Ile185Vah (Rattus norvegicus, UniProt P49653).
T3 sequence (P49653 1-472): T1 sequence (P49653 1-472 C9T/C348T/C430T) with T9C, T348C, T430C
The test is described as follows: Two-electrode voltage clamp, oocytes expressing rP2X2 Ile185Vah. As to conditions: Ile185Vah, mean ± SEM. The essentials: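 The backbone ester was introduced by nonsense suppression. TAG-mutant rP2X2 mRNA was co-injected into Xenopus oocytes with tRNA enzymatically aminoacylated with 2-hydroxyisovaleric acid. Uncharged tRNA co-injection served as the negative control. After incubation at 18°C, two-electrode voltage clamp was done at −40 mV in ND96 (pH 7.4). ATP concentration-response data were normalised and Hill-fitted for EC50 and nH, given as mean ± SEM.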
A general note: Two-electrode voltage clamp is typically applied to oocytes expressing channels or transporters.

Another test has as its target T4, rP2X2 Val70Vah (Rattus norvegicus, UniProt P49653).
T4 sequence (P49653 1-472): T1 sequence (P49653 1-472 C9T/C348T/C430T) with T9C, T348C, T430C
The test can be described thus: Two-electrode voltage clamp, oocytes expressing rP2X2 Val70Vah.

A further test addresses T5, rP2X2 Ile185Val (Rattus norvegicus, UniProt P49653, I185V).
T5 sequence (P49653 1-472 I185V): T1 sequence (P49653 1-472 C9T/C348T/C430T) with T9C, I185V, T348C, T430C
The test is described as follows: Two-electrode voltage clamp, oocytes expressing rP2X2 Ile185Val. The essentials: (§1)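 Mutations were made by site-directed mutagenesis. Xenopus oocytes were injected with rP2X2 mRNA and incubated in L-15 at 18°C. Two-electrode voltage clamp was done 1–2 days later at −40 mV under ND96 perfusion (pH 7.4). ATP concentration-response currents were normalised and fitted to a one-component Hill equation for EC50 and Hill coefficient. Results are mean ± SEM, tested by one-way ANOVA with Dunnett's test against WT.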

Another test addresses T6, rP2X2 Thr184Ser (Rattus norvegicus, UniProt P49653, T184S).
T6 sequence (P49653 1-472 T184S): T1 sequence (P49653 1-472 C9T/C348T/C430T) with T9C, T184S, T348C, T430C
The test can be described thus: Two-electrode voltage clamp, oocytes expressing rP2X2 Thr184Ser. The gist of the method:
as §1

For a further test, the target named is T7, rP2X2 Thr184Val (Rattus norvegicus, UniProt P49653, T184V).
T7 sequence (P49653 1-472 T184V): T1 sequence (P49653 1-472 C9T/C348T/C430T) with T9C, T184V, T348C, T430C
The test can be described thus: Two-electrode voltage clamp, oocytes expressing rP2X2 Thr184Val. The gist of the method: as §1

Setting [2] is: WT rP2X2R, Xenopus oocytes, −40 mV, mean ± SEM.

Numbering of substitutions follows the chain as printed. Entries after “also recorded” stand apart in the source; their conditions may differ. Like-named read-outs stand apart in the source and are kept apart here. Where only a bound is given, the exact number is not on record here.

Broadly, the EC50 is the concentration at which the effect is half-maximal. Low readings indicate higher potency in that assay, high ones lower potency in that assay.

As to `Nc1ncnc2c1ncn2[C@@H]1O[C@@]2(COP(=O)(O)OP(=O)(O)OP(=O)(O)O)CO[C@@H]1[C@@H]2O` [LNA-ATP, locked nucleic acid–ATP], the “SDopen (SD of the open state amplitude)” value at rP2X2-3T receptors was determined as 1.03 ± 0.1. Further, the Unitary current at rP2X2-3T receptors (outside-out patch, −120 mV) is given as −3.58 ± 0.4 pA. Also, in test [1], the “Apparent affinity / potency (in words)” value was “apparent affinity indistinguishable from ATP; also recorded: ATP-like apparent affinity” and the “Efficacy (in words)” value was “significantly reduced efficacy; also recorded: only a minor decrease in efficacy”. The EC50 in test [1] (setting [2]) was determined as 27 ± 1 µM. Besides, the “nH (Hill coefficient)” value in test [1] (WT rP2X2R, mean ± SEM) turned out to be 1.8 ± 0.1. Moreover, the “Imax agonist/Imax ATP (%)” value in test [1] (WT rP2X2R) came out at 66 ± 1%.

Regarding `Nc1ncnc2c1ncn2[C@H]1CC[C@@H](COP(=O)(O)OP(=O)(O)OP(=O)(O)O)O1` [C2′-C3′-ddATP, 2′,3′-dideoxyadenosine-5′-triphosphate], the “Apparent affinity / potency (in words)” value in test [1] was “even less potent agonist; also recorded: further decreased apparent affinity and efficacy”.

As for `Nc1ncnc2c1ncn2[C@H]1C[C@H](O)[C@@H](COP(=O)(O)OP(=O)(O)OP(=O)(O)O)O1` [C2′-dATP, 2′-deoxyadenosine-5′-triphosphate], the EC50 in test [1] was above 300 µM.

As to `O=c1ccn([C@@H]2O[C@H](COP(=O)(O)OP(=O)(O)OP(=O)(O)O)[C@@H](O)[C@H]2O)c(=O)[nH]1` [UTP, uridine 5′-triphosphate], in test [1], a half-maximal effect (EC50) was put at 12000 µM and the “Efficacy (in words)” value was “significantly reduced efficacy”. For the same molecule, the “Fold increase in EC50 (reduced apparent affinity) compared with ATP” value in test [1] (WT rP2X2R) was found to be 400 fold.

Consider `Nc1ncnc2c1ncn2[C@@H](CO)O[C@@H](CO)COP(=O)(O)OP(=O)(O)OP(=O)(O)O` [UNA-ATP, unlocked nucleic acid–ATP], for which the “Macroscopic currents elicited (in words)” value in test [1] was “failed to elicit macroscopic currents; also recorded: does not elicit macroscopic current responses; also recorded: did not act as an agonist”.

As to `Nc1ncnc2c1ncn2[C@@H]1O[C@H](COP(=O)(O)OP(=O)(O)OP(=O)(O)O)[C@@H](O)[C@@H]1O` [Ara-ATP, Ara-adenosine 5′-triphosphate], in test [1], the “Apparent affinity / potency (in words)” value was “lower apparent affinity than ATP” and the “Efficacy (in words)” value is “greatly reduced efficacy”. The EC50 in test [1] (setting [2]) is above 100 µM.

Take `Nc1ccn([C@@H]2O[C@H](COP(=O)(O)OP(=O)(O)OP(=O)(O)O)[C@@H](O)[C@H]2O)c(=O)n1` [CTP, Cytidine 5′-triphosphate]: the EC50 at rP2X2 Ile185Vah amounted to 1.1 mM; at rP2X2 Val70Vah (Val70Vah, mean ± SEM) it was 2 mM; at rP2X2 Ile185Val, 144 ± 30 µM; at rP2X2 Thr184Ser, 156 ± 30 µM; at rP2X2 Thr184Val, 11.7 mM; in test [1], 370 ± 30 µM. Besides, the “nH (Hill coefficient)” value at rP2X2 Val70Vah (Val70Vah) came to 2.6 ± 0.1. Further, the “Fold increase in EC50, Val70Vah versus WT” value on rP2X2 Val70Vah (Val70Vah compared with WT) is “fivefold”. Moreover, at rP2X2 Thr184Val (Thr184Val compared with WT), the “Fold increase in EC50 (reduction in sensitivity), Thr184Val versus WT” value is listed as around 30 fold. The “Efficacy (in words)” value in test [1] is recorded as “did not alter efficacy; also recorded: ATP-like efficacy”. Moreover, the “Imax agonist/Imax ATP (%)” value in test [1] (WT rP2X2R) came to 105 ± 4%.

Take `O=P(O)(O)OP(=O)(O)OP(=O)(O)OC[C@H]1O[C@@H](n2cnc3c(O)ncnc32)[C@H](O)[C@@H]1O` [ITP, Inosine 5′-triphosphate]: the “Macroscopic currents elicited (in words)” value in test [1] is “failed to evoke any currents”.

Take `Nc1ncnc2c1ncn2[C@@H]1O[C@H](COP(=O)(O)OP(=O)(O)OP(=O)(O)O)[C@@H](O)[C@H]1F` [C2′-F-dATP, 2′-fluoro-2′-deoxyadenosine-5′-triphosphate]: the EC50 in test [1] came out at 52 ± 6 µM. Moreover, in test [1] (WT rP2X2R), the “Fold increase in EC50 (reduced apparent affinity) compared with ATP” value is reported as “twofold”, the Reduction in efficacy is on record as around 40% and the “Imax agonist/Imax ATP (%)” value stood at 60 ± 2%. Further, in test [1] (WT rP2X2R, mean ± SEM), the “nH (Hill coefficient)” value was determined as 2.1 ± 0.1.

In test [1], `Nc1ncnc2c1ncn2[C@@H]1O[C@H](COP(=O)(O)OP(=O)(O)OP(=O)(O)O)C[C@H]1O` [C3′-dATP, 3′-deoxyadenosine-5′-triphosphate] yielded an EC50 of 83 ± 4 µM. For the same molecule, in test [1] (WT rP2X2R), the “Fold increase in EC50 (reduced apparent affinity) compared with ATP” value is “threefold”, the Reduction in efficacy is reported as around 30% and the “Imax agonist/Imax ATP (%)” value was determined as 67 ± 2%. The “nH (Hill coefficient)” value in test [1] (WT rP2X2R, mean ± SEM) stood at 2.6 ± 0.1.
